These results are taken from ChEMBL document CHEMBL1275477, “Discovery and characterization of QPT-1, the progenitor of a new class of bacterial topoisomerase inhibitors” (Antimicrob Agents Chemother, 2008).

Converted amounts (≈) assume the structure as drawn. A value given as a limit tells only on which side of the number the result lay.

Common to all, as to format: functional
The test system of test [1] is Staphylococcus aureus. In words: Antimicrobial activity against Staphylococcus aureus 286607-R1 by broth microdilution method. A digest of the protocol:
(§1)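 Broth microdilution MIC following National Committee for Clinical Laboratory Standards methods. Plasmid-borne GyrB in transformed S. aureus strains was overexpressed by adding 100 ng/ml doxycycline.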

In test [2] the test system is Staphylococcus aureus. The test can be described thus: Antimicrobial activity against Staphylococcus aureus 286607-R1 harboring wild type gyrB by broth microdilution method. In a few lines: as §1
(In broth dilution the organism is exposed to a series of concentrations in liquid medium.)

For test [3], the system named is Staphylococcus aureus. In words: Antibacterial activity against Staphylococcus aureus RN4220 by broth microdilution method. In a few lines:
as §1

Test [4] concerns Staphylococcus aureus. In words: Antimicrobial activity against Staphylococcus aureus RN4220 expressing gyrB D437N mutant gene by broth microdilution method. In a few lines: as §1

In general, MIC refers to the lowest concentration that inhibits growth of the organism. Turning to `CC1(C)S[C@@H]2[C@H](NC(=O)[C@H](N)c3ccccc3)C(=O)N2[C@H]1C(=O)O` [AMPICILLIN], the minimum inhibitory concentration (MIC) against Staphylococcus aureus [1] came to 4 µg/mL (≈ 11.4 µM); in the test on Staphylococcus aureus [2], 2 µg/mL (≈ 5.72 µM); against Staphylococcus aureus [3], 2 µg/mL (≈ 5.72 µM); against Staphylococcus aureus [4], 2 µg/mL (≈ 5.72 µM).
As to `O=C(N[C@H](CO)[C@H](O)c1ccc([N+](=O)[O-])cc1)C(Cl)Cl` [CHLORAMPHENICOL], the MIC in the test on Staphylococcus aureus [1], with Staphylococcus aureus [2], against Staphylococcus aureus [3] and in the test on Staphylococcus aureus [4] was 8 µg/mL (≈ 24.8 µM) throughout.
`CC[C@H]1OC(=O)[C@H](C)[C@@H](O[C@H]2C[C@@](C)(OC)[C@@H](O)[C@H](C)O2)[C@H](C)[C@@H](O[C@@H]2O[C@H](C)C[C@H](N(C)C)[C@H]2O)[C@](C)(O)C[C@@H](C)C(=O)[C@H](C)[C@@H](O)[C@]1(C)O` [ERYTHROMYCIN]: the MIC against Staphylococcus aureus [1], against Staphylococcus aureus [2], in the test with Staphylococcus aureus [3] and in the test on Staphylococcus aureus [4] was 0.5 µg/mL (≈ 0.681 µM) each time.
Take `NC[C@@H]1O[C@H](O[C@H]2[C@@H](O)[C@H](O[C@@H]3[C@@H](O)[C@H](N)C[C@H](N)[C@H]3O[C@H]3O[C@H](CN)[C@@H](O)[C@H](O)[C@H]3N)O[C@@H]2CO)[C@H](N)[C@@H](O)[C@@H]1O` [FRAMYCETIN]: the MIC was determined as 4 µg/mL (≈ 6.51 µM) with Staphylococcus aureus [1], 2 µg/mL (≈ 3.25 µM) against Staphylococcus aureus [2], 2 µg/mL (≈ 3.25 µM) in the test on Staphylococcus aureus [3] and 2 µg/mL (≈ 3.25 µM) with Staphylococcus aureus [4].
`NC[C@H]1O[C@H](O[C@H]2[C@H](O)[C@@H](O[C@H]3O[C@H](CO)[C@@H](O)[C@H](N)[C@H]3O)[C@H](N)C[C@@H]2N)[C@H](O)[C@@H](O)[C@@H]1O` [KANAMYCIN]: the minimum inhibitory concentration (MIC) was 4 µg/mL (≈ 8.26 µM) in the test with Staphylococcus aureus [1], 2 µg/mL (≈ 4.13 µM) in the test on Staphylococcus aureus [2], 2 µg/mL (≈ 4.13 µM) in the test on Staphylococcus aureus [3] and 2 µg/mL (≈ 4.13 µM) with Staphylococcus aureus [4].
`CC(=O)NC[C@H]1CN(c2ccc(N3CCOCC3)c(F)c2)C(=O)O1` [LINEZOLID]: the MIC in the test with Staphylococcus aureus [1], with Staphylococcus aureus [2], against Staphylococcus aureus [3] and against Staphylococcus aureus [4] was 1 µg/mL (≈ 2.96 µM) throughout.
Consider `CCn1cc(C(=O)O)c(=O)c2ccc(C)nc21` [NALIDIXIC ACID], for which the MIC in the test with Staphylococcus aureus [1] is 64 µg/mL (≈ 276 µM); against Staphylococcus aureus [2], 32 µg/mL (≈ 138 µM); against Staphylococcus aureus [3], 32 µg/mL (≈ 138 µM); in the test with Staphylococcus aureus [4] it was 32 µg/mL (≈ 138 µM).
Consider `CCn1cc(C(=O)O)c(=O)c2cc(F)c(N3CCNCC3)cc21` [NORFLOXACIN], for which the MIC in the test on Staphylococcus aureus [1] came out at 2 µg/mL (≈ 6.26 µM); in the test on Staphylococcus aureus [2], 0.5 µg/mL (≈ 1.57 µM); in the test on Staphylococcus aureus [3], 0.5 µg/mL (≈ 1.57 µM); with Staphylococcus aureus [4], 0.5 µg/mL (≈ 1.57 µM).
As for `CO[C@H]1/C=C/O[C@@]2(C)Oc3c(C)c(O)c4c(O)c(c(/C=N/N5CCN(C)CC5)c(O)c4c3C2=O)NC(=O)/C(C)=C\C=C\[C@H](C)[C@H](O)[C@@H](C)[C@@H](O)[C@@H](C)[C@H](OC(C)=O)[C@@H]1C` [RIFAMPIN], the MIC in the test on Staphylococcus aureus [1] and in the test with Staphylococcus aureus [3] was less than 0.625 µg/mL in each case.
Turning to `CN[C@@H]1[C@H](O)[C@H](NC)[C@H]2O[C@@]3(O)C(=O)C[C@@H](C)O[C@H]3O[C@@H]2[C@H]1O` [SPECTINOMYCIN], the MIC against Staphylococcus aureus [1], in the test on Staphylococcus aureus [2], in the test on Staphylococcus aureus [3] and in the test with Staphylococcus aureus [4] was 64 µg/mL (≈ 193 µM) each time.
Regarding `CN[C@@H]1[C@H](O[C@H]2[C@H](O[C@H]3[C@H](O)[C@@H](O)[C@H](N=C(N)N)[C@@H](O)[C@@H]3N=C(N)N)O[C@@H](C)[C@]2(O)C=O)O[C@@H](CO)[C@H](O)[C@H]1O` [STREPTOMYCIN], the MIC in the test on Staphylococcus aureus [1], with Staphylococcus aureus [2], with Staphylococcus aureus [3] and against Staphylococcus aureus [4] was 4 µg/mL (≈ 6.88 µM) throughout.
With `CN(C)[C@@H]1C(O)=C(C(N)=O)C(=O)[C@@]2(O)C(O)=C3C(=O)c4c(O)cccc4[C@@](C)(O)[C@H]3C[C@@H]12` [TETRACYCLINE], the MIC in the test with Staphylococcus aureus [1], in the test on Staphylococcus aureus [2], in the test on Staphylococcus aureus [3] and in the test with Staphylococcus aureus [4] was 0.125 µg/mL (≈ 0.281 µM) in each case.
